Data as given in ChEMBL document CHEMBL2407075, “Sulphonamido-quinoxalines: search for anticancer agent” (Eur J Med Chem, 2013).

How the values were obtained:
Type in all cases: functional
[1] = tested on: SW-620; test: Growth inhibition of human SW620 cells assessed as cell growth at 10^-7 M after 48 hrs by sulforhodamine B assay; details: SW-620, 48 h, read-out: Activity
[2] = tested on: PC-3; test: Growth inhibition of human PC3 cells assessed as cell growth at 10^-7 M after 48 hrs by sulforhodamine B assay; details: PC-3, 48 h, read-out: Activity
[3] = tested on: SK-MEL-28; test: Growth inhibition of human SK-MEL-28 cells assessed as cell growth at 10^-6 M after 48 hrs by sulforhodamine B assay; details: SK-MEL-28, 48 h, read-out: Activity
[4] = tested on: A549; test: Growth inhibition of human A549/ATCC cells assessed as cell growth at 10^-7 M after 48 hrs by sulforhodamine B assay; details: A549, 48 h, read-out: Activity
Summary of the method: (§1)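 Five-dose NCI-60 run (0.01, 0.1, 1, 10 and 100 µM, as 10-fold dilutions from a DMSO stock made at 400× the top final level). Cells were grown in RPMI 1640 with 5% FBS and 2 mM glutamine and plated for 24 h. They were then exposed for 48 h at 37 °C and 5% CO2. TCA fixation was followed by SRB staining with A515 read-out. Percent growth was taken relative to time-zero and control plates.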

[5] = tested on: OVCAR-4; test: Growth inhibition of human OVCAR4 cells assessed as cell growth at 10^-6 M after 48 hrs by sulforhodamine B assay; details: OVCAR-4, 48 h, read-out: Activity
[6] = tested on: NCI-H226; test: Growth inhibition of human NCI-H226 cells after 48 hrs by sulforhodamine B assay; details: NCI-H226, 48 h, read-out: LC50 (the source's name)
Summary of the method: (§2)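 Adherent cells in RPMI 1640 with 5% FBS and 2 mM L-glutamine were plated at 5000–40,000 cells/well and grown 24 h. Five concentrations (0.01–100 µM, DMSO stock) were added for 48 h at 37 °C. Cells were fixed with cold TCA (10% final) and stained with SRB, read at 515 nm. GI50 came from log concentration–growth curves against time-zero and control plates.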

[7] = tested on: RXF 393; test: Growth inhibition of human RXF393 cells after 48 hrs by sulforhodamine B assay; details: RXF 393, 48 h; for CC50: read-out: LC50 (the source's name); summary of the method: as §2
[8] = tested on: DU-145; test: Growth inhibition of human DU145 cells assessed as cell growth at 10^-7 M after 48 hrs by sulforhodamine B assay; details: DU-145, 48 h, read-out: Activity; summary of the method: as §1
[9] = tested on: HCT-116; test: Growth inhibition of human HCT116 cells assessed as cell growth at 10^-7 M after 48 hrs by sulforhodamine B assay; details: HCT-116, 48 h, read-out: Activity
Summary of the method: (§3)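 Five-dose screen at NCI. Cells in RPMI 1640 with 5% FBS and 2 mM L-glutamine, seeded at 5000–40,000 cells/well and grown 24 h at 37 °C, 5% CO2 before dosing, with time-zero plates TCA-fixed. Drug diluted from DMSO stock to 0.01, 0.1, 1, 10 and 100 µM final, 48 h. Cells fixed with cold TCA (10% final), stained with 0.4% SRB and read at 515 nm. Percent growth from Tz, control and test absorbances; GI50, TGI and LC50 from dose-response curves.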

[10] = tested on: HL-60(TB); test: Growth inhibition of human HL-60(TB) cells assessed as cell growth at 10^-7 M after 48 hrs by sulforhodamine B assay; details: HL-60, 48 h, read-out: Activity
Summary of the method: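 HL-60(TB) suspension cells were treated 48 h at 37 °C within the five-dose series (0.01–100 µM), fixed with 16% final TCA and SRB-stained, read at 515 nm. Percentage growth at each concentration = (Ti−Tz)/(C−Tz)×100, or (Ti−Tz)/Tz×100 when Ti<Tz, with time-zero (Tz) and untreated control (C) plates.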

[11] = tested on: SK-MEL-28; test: Growth inhibition of human SK-MEL-28 cells assessed as cell growth at 10^-5 M after 48 hrs by sulforhodamine B assay; details: SK-MEL-28, 48 h, read-out: Activity
[12] = tested on: SW-620; test: Growth inhibition of human SW620 cells assessed as cell growth at 10^-4 M after 48 hrs by sulforhodamine B assay; details: SW-620, 48 h, read-out: Activity
[13] = tested on: KM12; test: Growth inhibition of human KM12 cells assessed as cell growth at 10^-8 M after 48 hrs by sulforhodamine B assay; details: KM12, 48 h, read-out: Activity
[14] = tested on: SN12C; test: Growth inhibition of human SN12C cells assessed as cell growth at 10^-5 M after 48 hrs by sulforhodamine B assay; details: read-out: Activity
[15] = tested on: HOP-62; test: Growth inhibition of human HOP62 cells assessed as cell growth at 10^-7 M after 48 hrs by sulforhodamine B assay; details: HOP-62, 48 h, read-out: Activity; summary of the method: as §3
[16] = Growth inhibition of human Hs 578T cells assessed as cell growth at 10^-4 M after 48 hrs by sulforhodamine B assay; details: read-out: Activity; summary of the method: as §3
[17] = tested on: PC-3; test: Growth inhibition of human PC3 cells after 48 hrs by sulforhodamine B assay; details: PC-3, 48 h; for CC50: read-out: LC50 (the source's name); summary of the method: as §2
[18] = tested on: DU-145; test: Growth inhibition of human DU145 cells assessed as cell growth at 10^-5 M after 48 hrs by sulforhodamine B assay; details: DU-145, 48 h, read-out: Activity; summary of the method: as §1
[19] = tested on: K562; test: Growth inhibition of human K562 cells assessed as cell growth at 10^-5 M after 48 hrs by sulforhodamine B assay; details: K562, 48 h, read-out: Activity
[20] = tested on: M14; test: Growth inhibition of human M14 cells assessed as cell growth at 10^-6 M after 48 hrs by sulforhodamine B assay; details: M14, 48 h, read-out: Activity
[21] = tested on: HCT-15; test: Growth inhibition of human HCT15 cells after 48 hrs by sulforhodamine B assay; details: HCT-15, 48 h; for CC50: read-out: LC50 (the source's name); summary of the method: as §2
[22] = tested on: UACC-62; test: Growth inhibition of human UACC62 cells assessed as cell growth at 10^-5 M after 48 hrs by sulforhodamine B assay; details: UACC-62, 48 h, read-out: Activity
[23] = tested on: HT-29; test: Growth inhibition of human HT-29 cells assessed as cell growth at 10^-4 M after 48 hrs by sulforhodamine B assay; details: HT-29, 48 h, read-out: Activity; summary of the method: as §3
[24] = tested on: MCF7; test: Growth inhibition of human MCF7 cells after 48 hrs by sulforhodamine B assay; details: MCF7, 48 h; for CC50: read-out: LC50 (the source's name); summary of the method: as §2
[25] = tested on: M14; test: Growth inhibition of human M14 cells assessed as cell growth at 10^-5 M after 48 hrs by sulforhodamine B assay; details: M14, 48 h, read-out: Activity
[26] = tested on: MDA-MB-231; test: Growth inhibition of human MDA-MB-231 cells assessed as cell growth at 10^-7 M after 48 hrs by sulforhodamine B assay; details: MDA-MB-231, 48 h, read-out: Activity
[27] = tested on: KM12; test: Growth inhibition of human KM12 cells assessed as cell growth at 10^-4 M after 48 hrs by sulforhodamine B assay; details: KM12, 48 h, read-out: Activity
[28] = tested on: Malme-3M; test: Growth inhibition of human MALME-3M cells assessed as cell growth at 10^-8 M after 48 hrs by sulforhodamine B assay; details: read-out: Activity
[29] = tested on: IGROV-1; test: Growth inhibition of human IGROV1 cells assessed as cell growth at 10^-5 M after 48 hrs by sulforhodamine B assay; details: IGROV-1, 48 h, read-out: Activity; summary of the method: as §3

Compound	growth at 0.1 µM [1] [%]	growth at 0.1 µM [2] [%]	growth at 1 µM [3] [%]	growth at 0.1 µM [4] [%]	growth at 1 µM [5] [%]	CC50 [6] [µM]	CC50 [7] [µM]	growth at 0.1 µM [8] [%]	growth at 0.1 µM [9] [%]	growth at 0.1 µM [10] [%]	growth at 10 µM [11] [%]	growth at 100 µM [12] [%]	growth at 0.01 µM [13] [%]	growth at 10 µM [14] [%]	growth at 0.1 µM [15] [%]	growth at 100 µM [16] [%]	GI50 [17] [µM]	CC50 [17] [µM]	growth at 10 µM [18] [%]	growth at 10 µM [19] [%]	further results
O=S(=O)(Nc1ccc(Cl)cc1)c1ccc2nc(-c3ccccc3)c(-c3ccccc3)nc2c1	91	92	91	97	76	> 100	> 100	99	90	99	21	70	103	21	100	59	1.47	> 100	26	11	growth at 1 µM [20]: 94%; TGI [21]: > 100 µM; CC50 [21]: > 100 µM; growth at 10 µM [22]: -22%; growth at 100 µM [23]: 53%; CC50 [24]: > 100 µM; growth at 10 µM [25]: -27%; growth at 0.1 µM [26]: 101%; growth at 100 µM [27]: 71%; growth at 0.01 µM [28]: 106%; growth at 10 µM [29]: 24%
O=S(=O)(Nc1ccccn1)c1ccc2nc(-c3ccccc3)c(-c3ccccc3)nc2c1	102	93	96	98	82	> 100	> 100	99	87	97	19	59	91	26	101	46	1.39	> 100	31	9	GI50 [7]: 2.14 µM; growth at 1 µM [20]: 98%; TGI [21]: > 100 µM; CC50 [21]: > 100 µM; growth at 10 µM [22]: -13%; growth at 100 µM [23]: 24%; GI50 [24]: 2.18 µM; CC50 [24]: > 100 µM; growth at 10 µM [25]: -42%; growth at 0.1 µM [26]: 107%; growth at 100 µM [27]: 53%; growth at 0.01 µM [28]: 97%; growth at 10 µM [29]: 30%
